From paper PMC5924903 (Proceedings of the National Academy of Sciences of the …, 2018)
Peptide text beside a SMILES is read from it.

System: HsNAA10
Experiment: Nt acetyltransferase inhibitor assay
Assay type: biochemical
Conditions: Ki panel of human NATs
In short: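 In vitro Nt-acetylation assay on purified human NAT enzymes. IC50 values were determined for NAA80. Ki values for the bisubstrate inhibitor were determined across a panel of human NATs. Each reaction was run at least three times, in triplicate. Errors are given as SD.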

Fold reduced potency for NAA10 compared with NAA80: 88 fold
SMILES: CC[C@H](C)[C@H](NC(=O)[C@H](CC(=O)O)NC(=O)[C@H](CC(=O)O)NC(=O)[C@H](CC(=O)O)NC(=O)CSCCNC(=O)CCNC(=O)[C@H](O)C(C)(C)COP(=O)(O)OP(=O)(O)OC[C@H]1O[C@@H](n2cnc3c(N)ncnc32)[C@H](O)[C@@H]1OP(=O)(O)O)C(N)=O [CoA-Ac-DDDI-NH2] (HELM PEPTIDE1{[CC(C)(COP(=O)(O)OP(=O)(O)OC[C@H]1O[C@@H](n2cnc3c(N)ncnc32)[C@H](O)[C@@H]1OP(=O)(O)O)[C@@H](O)C(=O)[*:2]].[bAla].[O=C(CSCCN[*:1])[*:2]].D.D.D.I.[am]}$$$$V2.0)
